Reference: ChEMBL document CHEMBL4251542, “Discovery of cyclopropyl chromane-derived pyridopyrazine-1,6-dione γ-secretase modulators with robust central efficacy” (Medchemcomm, 2017)

Experiments:
Gamma-secretase = experiment: Modulation of gamma-secretase (unknown origin) expressed in CHO cells co-expressing human wild type APP assessed as reduction in amyloid beta 42 levels after 24 hrs by ELISA; type: cell-based
[1] = Apparent intrinsic clearance in human liver microsomes; type: ADME, microsome; conditions: read-out: CLH
[2] = Cardiotoxicity in Wistar rat langendorff isolated heart model assessed as decrease in contractility perfused for 5 mins measured for 1 min; type: toxicity, tissue-based
[3] = Cardiotoxicity in Wistar rat langendorff isolated heart model assessed as decrease in left ventricle pressure perfused for 5 mins measured for 1 min; type: toxicity, tissue-based
[4] = Cardiotoxicity in Wistar rat langendorff isolated heart model assessed as decrease in perfusion pressure perfused for 5 mins measured for 1 min; type: toxicity, tissue-based
[5] = Total Cmax in Sprague-Dawley rat at 30 mg/kg administered via oral gavage measured at 1 to 24 hrs post dose; type: ADME, organism-based; set-up: dose 30 mg/kg, route oral; conditions: in vivo
In short: (§1)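 Single escalating oral gavage doses given to Sprague-Dawley rats, 3/sex/dose. Suspension in 0.5% methylcellulose with 0.1% Polysorbate 80, dosed at 10 mL/kg. […] Clinical signs also monitored.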

Rattus norvegicus [6] = experiment: Unbound Cmax in Sprague-Dawley rat at 30 mg/kg administered via oral gavage measured at 1 to 24 hrs post dose; type: ADME, organism-based; conditions: in vivo; in short: as §1
Rattus norvegicus [7] = experiment: Toxicity in Sprague-Dawley rat assessed as lethality at 30 mg/kg administered via oral gavage; type: organism-based; conditions: in vivo
In short: (§2)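 Single escalating oral gavage doses given to Sprague-Dawley rats, 3 per sex per dose. Suspension in 0.5% methylcellulose with 0.1% Polysorbate 80, dosed at 10 mL/kg. Clinical signs watched continuously for the first several hours and/or intermittently through the dosing day. Plasma drug levels sampled at 1, 4, 8 and 24 h post-dose. Lethality scored per group of 6.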

[8] = Ratio of IC50 for decrease in contractility of Wistar rat langendorff isolated heart model to fCmax in Sprague-Dawley rat at 30 mg/kg administered via oral gavage; type: organism-based; conditions: in vivo
MDR1 (P-gp), human = experiment: in vitro; conditions: dog, MDCK-MDR1;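 further: transwell permeability assay, efflux ratio of apparent permeability, compound tested at 2 µM over 5 h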
Rattus norvegicus [9] = experiment: Toxicity in Sprague-Dawley rat assessed as lethality at 300 mg/kg administered via oral gavage; type: organism-based; conditions: in vivo
[10] = Total Cmax in Sprague-Dawley rat at 300 mg/kg administered via oral gavage measured at 1 to 24 hrs post dose; type: ADME, organism-based; set-up: dose 300 mg/kg, route oral; conditions: in vivo
Rattus norvegicus [11] = experiment: Unbound Cmax in Sprague-Dawley rat at 300 mg/kg administered via oral gavage measured at 1 to 24 hrs post dose; type: ADME, organism-based; conditions: in vivo
[12] = Clearance in rat at 1 mg/kg, iv; type: ADME, organism-based; conditions: in vivo
[13] = Half life in rat at 1 mg/kg, iv; type: ADME, organism-based; conditions: in vivo
[14] = Oral bioavailability in rat at 5 mg/kg; type: ADME, organism-based; conditions: in vivo
[15] = Ratio of drug level in brain to plasma in rat at 5 mg/kg, sc measured at 1 to 7 hrs; type: ADME, organism-based; conditions: brain and plasma, read-out: BPR
[16] = Fraction unbound in rat plasma; type: ADME, cell-free
[17] = Fraction unbound in rat brain; type: ADME, tissue-based
Rattus norvegicus [18] = experiment: Reduction of amyloid beta 42 levels in Sprague-Dawley rat at 10 mg/kg, po measured at 4 hrs by DELFIA analysis relative to control; type: functional; set-up: scale not given: the % may be the effect or the level left
In short: (§3)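 Male Sprague-Dawley rats (254-326 g) dosed orally with vehicle or 10 or 40 mg/kg. Brains taken at 1, 4, 8, 11, 16 and 20 h post-dose, 4 rats per group. Homogenized in 0.4% DEA/50 mM NaCl, held overnight at 4 °C, spun at 135,000xg for 1 h. Supernatant cleaned by solid-phase extraction and concentrated; Aβ42 read by DELFIA as % change vs vehicle.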

Rattus norvegicus [19] = experiment: Reduction of amyloid beta 42 levels in Sprague-Dawley rat at 40 mg/kg, po measured at 4 hrs by DELFIA analysis relative to control; type: functional; set-up: scale not given: the % may be the effect or the level left; in short: as §3
[20] = Unbound brain concentration in Sprague-Dawley rat at 10 mg/kg, po; type: ADME, organism-based; conditions: in vivo
[21] = Unbound brain concentration in Sprague-Dawley rat at 40 mg/kg, po; type: ADME, organism-based; conditions: in vivo
Rattus norvegicus [22] = experiment: Reduction of amyloid beta 42 levels in Sprague-Dawley rat at unbound brain concentration administered 10 mg/kg, po by DELFIA analysis relative to control; type: functional
Rattus norvegicus [23] = experiment: Toxicity in Sprague-Dawley rat assessed as lethality at 100 mg/kg administered via oral gavage; type: organism-based; conditions: in vivo; in short: as §2
[24] = Total Cmax in Sprague-Dawley rat at 100 mg/kg administered via oral gavage measured at 1 to 24 hrs post dose; type: ADME, organism-based; set-up: dose 100 mg/kg, route oral; conditions: in vivo; in short: as §1
Rattus norvegicus [25] = experiment: Unbound Cmax in Sprague-Dawley rat at 100 mg/kg administered via oral gavage measured at 1 to 24 hrs post dose; type: ADME, organism-based; conditions: in vivo; in short: as §1
[26] = Ratio of IC50 for decrease in contractility of Wistar rat langendorff isolated heart model to fCmax in Sprague-Dawley rat at 100 mg/kg administered via oral gavage; type: organism-based; conditions: in vivo

IC50 (Gamma-secretase) [nM]	microsomal CLint [1] [µL/min/mg]	efflux ratio at 5 h, 2 µM (MDR1 (P-gp), human)	Compound	also measured
52	14.6	1.7	Cc1cn(-c2ccc3n(c2=O)CCN(C[C@@]24C[C@@H]2COc2cc(C(F)(F)F)ccc24)C3=O)cn1	
13	47.8	2	Cc1cn(-c2ccc3n(c2=O)CCN(CC2=CC(C)(C)Oc4ccc(C(F)(F)F)cc42)C3=O)cn1	
322	37.6	1.9	Cc1cn(-c2ccc3n(c2=O)CCN(CC2CCOc4ccc(C(F)(F)F)cc42)C3=O)cn1 (stereo unspecified)	
5.6	37.9	2.4	Cc1cn(-c2ccc3n(c2=O)CCN(C[C@@]24C[C@@H]2COc2ccc(C(F)(F)F)cc24)C3=O)cn1	
801	242	1.8	Cc1cn(-c2ccc3n(c2=O)CCN([C@H](C)C2=CC(C)(C)Oc4ccc(C(F)(F)F)cc42)C3=O)cn1	
63	43.9	1.8	Cc1cn(-c2ccc3n(c2=O)CCN(C[C@@]24C[C@@H]2COc2ccc(Cl)cc24)C3=O)cn1	
53		1.9	Cc1cn(-c2ccc3n(c2=O)CCN(CC2=CC(C)(C)Oc4ccc(Cl)cc42)C3=O)cn1	
129	70.5	1.9	Cc1cn(-c2ccc3n(c2=O)CCN(C[C@]24C[C@H]2COc2ccc(C(F)(F)F)cc24)C3=O)cn1	
30	108	1.7	Cc1cn(-c2ccc3n(c2=O)CCN(CC2=CCOc4ccc(C(F)(F)F)cc42)C3=O)cn1	
181	33.7	2.2	COc1ccc2c(c1)[C@]1(CN3CCn4c(ccc(-n5cnc(C)c5)c4=O)C3=O)C[C@@H]1CO2	

Compound	IC50 (Gamma-secretase) [nM]	microsomal CLint [1] [µL/min/mg]	efflux ratio at 5 h, 2 µM (MDR1 (P-gp), human)	also measured
Cc1cn(-c2ccc3n(c2=O)CCN([C@@H](C)C2=CC(C)(C)Oc4ccc(C(F)(F)F)cc42)C3=O)cn1	4.9	14.3	1.9	IC50 at 5 min [2]: 1360 nM; IC50 at 5 min [3]: 1030 nM; EC50 at 5 min [4]: 576 nM; Cmax [5]: 5.84 µM; fCmax (Rattus norvegicus [6]): 205 nM; Activity (Rattus norvegicus [7]): Toxic; Ratio [8]: 6.6
Cc1cn(-c2ccc3n(c2=O)CCN(C[C@@]24C[C@@H]2C(C)(C)Oc2ccc(C(F)(F)F)cc24)C3=O)cn1		34.5		IC50 at 5 min [2]: > 30000 nM; IC50 at 5 min [3]: > 30000 nM; EC50 at 5 min [4]: > 30000 nM; Activity (Rattus norvegicus [9]): Non-Toxic; Cmax [10]: 90.4 µM; fCmax (Rattus norvegicus [11]): 1620 nM; clearance [12]: 26.4 mL/min/kg; half-life [13]: 1.6 h; bioavailability [14]: 67%; Kp [15]: 0.76; fraction unbound [16]: 0.018; fraction unbound [17]: 0.0054; Activity (Rattus norvegicus [18]): 40%; Activity (Rattus norvegicus [19]): 62%; Drug uptake(free) [20]: 11 nM; Drug uptake(free) [21]: 67 nM; %max (Rattus norvegicus [22]): 40%
Cc1cn(-c2ccc3n(c2=O)CCN(C[C@@]24C[C@@H]2C(C)(C)Oc2ccc(OC(F)(F)F)cc24)C3=O)cn1	5.1	42.4	2.1	IC50 at 5 min [2]: > 30000 nM; IC50 at 5 min [3]: > 30000 nM; EC50 at 5 min [4]: > 30000 nM; Activity (Rattus norvegicus [9]): Non-Toxic; Cmax [10]: 60.9 µM; fCmax (Rattus norvegicus [11]): 670 nM
Cc1cn(-c2ccc3n(c2=O)CCN([C@@H](C)C2=CC(C)(C)Oc4ccc(OC(F)(F)F)cc42)C3=O)cn1	6	25.7	1.9	IC50 at 5 min [2]: 2480 nM; IC50 at 5 min [3]: 1620 nM; EC50 at 5 min [4]: 1370 nM; Activity (Rattus norvegicus [23]): Toxic; Cmax [24]: 17.7 µM; fCmax (Rattus norvegicus [25]): 620 nM; Ratio [26]: 4
